Source: ChEMBL document CHEMBL1137371, “Pyrazolidine-3,5-diones and 5-hydroxy-1H-pyrazol-3(2H)-ones, inhibitors of UDP-N-acetylenolpyruvyl glucosamine reductase” (J Med Chem, 2006)
≈ marks a conversion by molar mass, not a printed value. Calls of active or inactive are those of the source. The rule behind the calls is not given here.

Columns and labels:
[1] = molecular target: T1, UDP-N-acetylenolpyruvoylglucosamine reductase (Escherichia coli K-12, UniProt P08373); experiment: Inhibition of MurB activity
T1 sequence (P08373 whole entry): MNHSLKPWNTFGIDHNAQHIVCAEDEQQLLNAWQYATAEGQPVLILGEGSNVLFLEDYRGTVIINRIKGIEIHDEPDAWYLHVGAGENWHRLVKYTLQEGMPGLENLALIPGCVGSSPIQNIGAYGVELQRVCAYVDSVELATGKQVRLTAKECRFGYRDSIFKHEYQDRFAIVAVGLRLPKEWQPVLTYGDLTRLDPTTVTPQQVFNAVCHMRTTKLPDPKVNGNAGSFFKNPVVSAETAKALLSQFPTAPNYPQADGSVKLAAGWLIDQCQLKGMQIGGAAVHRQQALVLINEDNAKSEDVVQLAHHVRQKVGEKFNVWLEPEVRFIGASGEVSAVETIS
How it was run: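 Recombinant E. coli MurB was expressed in BL21(λDE3) and purified. Enzyme (20 nM) was preincubated 20 min with inhibitor at 1.6, 3.2, 6.4, 12.8, 25 and 50 µM. Reaction in 50 mM Tris-HCl pH 8.0 with 10 mM KCl, 50 µM enolpyruvyl UDP-GlcNAc and 100 µM NADPH. NADPH oxidation followed as A340 decrease over 5 min. IC50 from sigmoid Hill fit, mean of three runs.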

Candida albicans = experiment: Antibacterial activity against Candida albicans by micro-broth dilution method; assay type: functional, organism-based
How it was run: (§1)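 Broth microdilution in Mueller-Hinton II medium per NCCLS recommendations. Inoculum 5 × 10⁵ cfu/mL, compound range 0.06-128 µg/mL. MIC read after 18 h at 35 °C in ambient air.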

Enterococcus faecalis = experiment: Antibacterial activity against vancomycin resistant Enterococcus faecalis GC 2242 by microbroth dilution method; assay type: functional
Escherichia coli = experiment: Antibacterial activity against Escherichia coli GC 4560 (imp) by micro-broth dilution method; assay type: functional; how it was run: as §1
Staphylococcus aureus = experiment: Antibacterial activity against methicillin resistant Staphylococcus aureus GC 1131 by micro-broth dilution method; assay type: functional
[2] = system: Staphylococcus epidermidis; experiment: Inhibition of soluble peptidoglycan biosynthesis in Staphylococcus epidermidis; assay type: functional, organism-based
How it was run: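 S. epidermidis was grown in BHI to OD600 0.6, washed and concentrated tenfold in cell-wall-enriched medium. Cells incubated with 50 µg/mL chloramphenicol, 100 µg/mL penicillin G, [¹⁴C]-GlcNAc (2.9 µM/40 nCi) and compound at 0-25 µg/mL, 1 h, 37 °C, shaking. Supernatant precipitated with 5% TCA/0.4% BSA, 30 min at 4 °C, then filtered and scintillation counted.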

Streptococcus pneumoniae [3] = experiment: Antibacterial activity against penicillin resistant Streptococcus pneumoniae GC 1894 by microbroth dilution method; assay type: functional
Streptococcus pneumoniae [4] = experiment: Antibacterial activity against Streptococcus pneumoniae in presence of 4% bovine serum albumin; assay type: functional
[5] = Enterococcus faecalis, GC 2242, read-out: MIC
[6] = Escherichia coli, GC 4560, read-out: MIC
[7] = Staphylococcus aureus, GC 1131, read-out: MIC
[8] = Streptococcus pneumoniae, GC 1894, read-out: MIC

Row | Compound | IC50 [1] | Activity (Candida albicans) | MIC (Enterococcus faecalis; [5]) | MIC (Escherichia coli; [6]) | MIC (Staphylococcus aureus; [7]) | IC50 [2] | MIC (Streptococcus pneumoniae [3]; [8]) | MIC (Streptococcus pneumoniae [4]) | MIC (Enterococcus faecalis) | MIC (Streptococcus pneumoniae [3]) | MIC (Escherichia coli) | MIC (Staphylococcus aureus)
1 | O=C(c1ccc(-c2ccccc2)cc1)c1c(O)n(-c2ccc(Cl)cc2)n(-c2ccc(Cl)cc2)c1=O | 6.1 µM | inactive | 0.39 µg/mL (≈ 0.778 µM) | > 100 µg/mL | 3.1 µg/mL (≈ 6.18 µM) | 4.9 µM | 0.3 µg/mL (≈ 0.598 µM) | > 128 µg/mL | – | – | – | –
2 | O=C(Nc1ccc(Cl)c(Cl)c1)c1c(O)n(-c2ccc(Cl)c(Cl)c2)n(-c2ccc(Cl)c(Cl)c2)c1=O | 4.8 µM | inactive | 0.5 µg/mL (≈ 0.865 µM) | > 128 µg/mL | 64 µg/mL (≈ 111 µM) | – | 0.5 µg/mL (≈ 0.865 µM) | > 128 µg/mL | – | – | – | –
3 | O=C1CC(=O)N(c2ccc(Cl)cc2)N1c1ccc(Cl)cc1 | 71.6 µM | – | 8 µg/mL (≈ 24.9 µM) | 16 µg/mL (≈ 49.8 µM) | 8 µg/mL (≈ 24.9 µM) | – | 8 µg/mL (≈ 24.9 µM) | – | – | – | – | –
4 | O=C(c1ccc(OC(F)(F)F)cc1)c1c(O)n(-c2ccc(Cl)cc2)n(-c2ccc(Cl)cc2)c1=O | 5.4 µM | inactive | 0.79 µg/mL (≈ 1.55 µM) | 25.4 µg/mL (≈ 49.9 µM) | 12.7 µg/mL (≈ 24.9 µM) | 2 µM | 0.79 µg/mL (≈ 1.55 µM) | > 128 µg/mL | – | – | – | –
5 | O=C(Nc1ccccc1)c1c(O)n(-c2ccccc2)n(-c2ccccc2)c1=O | 54 µM | inactive | 8 µg/mL (≈ 21.5 µM) | > 128 µg/mL | 64 µg/mL (≈ 172 µM) | – | 16 µg/mL (≈ 43.1 µM) | > 128 µg/mL | – | – | – | –
6 | O=C1CC(=O)N(c2ccc(Cl)c(Cl)c2)N1c1ccc(Cl)c(Cl)c1 | 25.1 µM | – | 8 µg/mL (≈ 20.5 µM) | 32 µg/mL (≈ 82 µM) | 8 µg/mL (≈ 20.5 µM) | 41 µM | 4 µg/mL (≈ 10.3 µM) | – | – | – | – | –
7 | O=C(c1ccc(C(F)(F)F)cc1)c1c(O)n(-c2ccc(Cl)cc2)n(-c2ccc(Cl)cc2)c1=O | 15 µM | inactive | – | 16 µg/mL (≈ 32.4 µM) | 8 µg/mL (≈ 16.2 µM) | – | – | > 128 µg/mL | 2 µg/mL (≈ 4.05 µM) | 0.5 µg/mL (≈ 1.01 µM) | – | –
8 | O=C1C(=C(O)c2ccc(Cl)c(Cl)c2)C(=O)N(c2ccc(Cl)cc2)N1c1ccc(Cl)cc1 | 13 µM | inactive | 0.77 µg/mL (≈ 1.56 µM) | 49 µg/mL (≈ 99.2 µM) | 6.2 µg/mL (≈ 12.5 µM) | – | 0.39 µg/mL (≈ 0.789 µM) | > 128 µg/mL | – | – | – | –
9 | O=C1CC(=O)N(c2ccc(F)cc2)N1c1ccc(F)cc1 | > 87 µM | – | 128 µg/mL (≈ 444 µM) | 64 µg/mL (≈ 222 µM) | 128 µg/mL (≈ 444 µM) | – | 64 µg/mL (≈ 222 µM) | – | – | – | – | –
10 | O=C1CC(=O)N(c2ccccc2)N1c1ccccc1 | > 100 µM | – | – | – | – | – | – | – | – | – | – | –
11 | O=C(c1ccc(Cl)cc1)c1c(O)n(-c2ccc(Cl)cc2)n(-c2ccc(Cl)cc2)c1=O | 11 µM | inactive | – | – | – | – | – | > 128 µg/mL | 1.4 µg/mL (≈ 3.05 µM) | 0.72 µg/mL (≈ 1.57 µM) | 23 µg/mL (≈ 50 µM) | 5.7 µg/mL (≈ 12.4 µM)
12 | O=C(Nc1ccc(Cl)cc1)c1c(O)n(-c2cccc(Cl)c2)n(-c2cccc(Cl)c2)c1=O | 8.6 µM | inactive | 0.25 µg/mL (≈ 0.527 µM) | > 128 µg/mL | 0.5 µg/mL (≈ 1.05 µM) | 3 µM | < 0.12 µg/mL | > 128 µg/mL | – | – | – | –
13 | COc1ccc(NC(=O)c2c(O)n(-c3ccc(Cl)cc3)n(-c3ccc(Cl)cc3)c2=O)cc1 | 16 µM | inactive | – | – | – | – | – | – | – | – | >128 µg/mL | –
14 | O=C1CC(=O)N(c2cccc(Cl)c2)N1c1cccc(Cl)c1 | 68.5 µM | – | 16 µg/mL (≈ 49.8 µM) | 200 µg/mL (≈ 623 µM) | 16 µg/mL (≈ 49.8 µM) | 56 µM | 8 µg/mL (≈ 24.9 µM) | – | – | – | – | –
15 | O=C(Nc1ccc(Cl)cc1)c1c(O)n(-c2ccc(Cl)cc2)n(-c2ccc(Cl)cc2)c1=O | 13.7 µM | inactive | – | – | – | 42.2 µM | – | – | – | – | 2 µg/mL (≈ 4.21 µM) | –
16 | O=C(Nc1ccc(Cl)cc1)c1c(O)n(-c2ccccc2)n(-c2ccccc2)c1=O | 54 µM | inactive | 1 µg/mL (≈ 2.46 µM) | > 128 µg/mL | 32 µg/mL (≈ 78.8 µM) | – | 0.5 µg/mL (≈ 1.23 µM) | > 128 µg/mL | – | – | – | –
17 | CCCCOc1ccc(C(=O)c2c(O)n(-c3ccc(Cl)cc3)n(-c3ccc(Cl)cc3)c2=O)cc1 | 4.5 µM | inactive | 0.39 µg/mL (≈ 0.784 µM) | > 100 µg/mL | 1.6 µg/mL (≈ 3.22 µM) | 7.3 µM | 0.39 µg/mL (≈ 0.784 µM) | > 128 µg/mL | – | – | – | –
18 | COc1ccc(C(=O)c2c(O)n(-c3ccc(Cl)cc3)n(-c3ccc(Cl)cc3)c2=O)cc1 | 10 µM | inactive | – | – | 11.3 µg/mL (≈ 24.8 µM) | – | – | > 128 µg/mL | 5.7 µg/mL (≈ 12.5 µM) | 2.8 µg/mL (≈ 6.15 µM) | 23 µg/mL (≈ 50.5 µM) | –
19 | Cc1ccc(NC(=O)c2c(O)n(-c3ccc(Cl)c(Cl)c3)n(-c3ccc(Cl)c(Cl)c3)c2=O)cc1 | 4.8 µM | inactive | 0.25 µg/mL (≈ 0.478 µM) | > 128 µg/mL | 16 µg/mL (≈ 30.6 µM) | 4 µM | < 0.12 µg/mL | > 128 µg/mL | – | – | – | –
20 | O=C(Nc1ccc(C(F)(F)F)cc1)c1c(O)n(-c2cccc(Cl)c2)n(-c2cccc(Cl)c2)c1=O | 8.7 µM | inactive | < 0.12 µg/mL | 64 µg/mL (≈ 126 µM) | 0.5 µg/mL (≈ 0.984 µM) | 2.2 µM | < 0.12 µg/mL | > 128 µg/mL | – | – | – | –
21 | COc1ccc(CC(=O)c2c(O)n(-c3ccc(Cl)cc3)n(-c3ccc(Cl)cc3)c2=O)cc1 | 40 µM | inactive | 1.4 µg/mL (≈ 2.98 µM) | > 94 µg/mL | 11.7 µg/mL (≈ 24.9 µM) | – | 0.73 µg/mL (≈ 1.56 µM) | > 128 µg/mL | – | – | – | –
22 | O=C(c1cccs1)c1c(O)n(-c2ccc(Cl)cc2)n(-c2ccc(Cl)cc2)c1=O | 5.8 µM | inactive | 1.3 µg/mL (≈ 3.01 µM) | 21.6 µg/mL (≈ 50.1 µM) | 5.4 µg/mL (≈ 12.5 µM) | 1 µM | 0.67 µg/mL (≈ 1.55 µM) | > 128 µg/mL | – | – | – | –
23 | O=C(Nc1ccc(C(F)(F)F)cc1)c1c(O)n(-c2ccc(Cl)cc2)n(-c2ccc(Cl)cc2)c1=O | 5.9 µM | inactive | – | – | – | 8.3 µM | – | – | – | – | 16 µg/mL (≈ 31.5 µM) | –
24 | O=C(Nc1ccc(Br)cc1)c1c(O)n(-c2ccccc2)n(-c2ccccc2)c1=O | 42 µM | inactive | 1 µg/mL (≈ 2.22 µM) | > 128 µg/mL | 16 µg/mL (≈ 35.5 µM) | – | 1 µg/mL (≈ 2.22 µM) | > 128 µg/mL | – | – | – | –
